Measured values published in ChEMBL document CHEMBL3872252, “New bithiazolyl hydrazones: Novel synthesis, characterization and antitubercular evaluation” (Bioorg Med Chem Lett, 2017).
Values after ≈ are worked out from the molar mass of the structure shown.

Assays:
[1] = test system: Escherichia coli; assay: Growth inhibition of Escherichia coli at 10 ug/ml; assay type: functional; details: read-out: GI
[2] = test system: Pseudomonas aeruginosa; assay: Growth inhibition of Pseudomonas aeruginosa at 3 ug/ml; assay type: functional; details: read-out: GI
In short: (§1)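 Screened against Gram-negative E. coli and P. aeruginosa and Gram-positive S. aureus and B. subtilis. Compound was tested at 3 µg/ml, and the read-out is percent growth inhibition.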

[3] = Antitubercular activity against Mycobacterium tuberculosis H37Ra ATCC 25177 active stage infected in human THP1 cells measured on day 8 by nitrate reductase assay; assay type: functional, THP-1; details: ATCC 25177, 192 h
[4] = Selectivity index, ratio of GI50 for human HCT116 cells to MIC90 for Mycobacterium bovis BCG ATCC 35743 active stage; assay type: toxicity, cell-based, HCT-116; details: read-out: Selectivity Index
In short: (§2)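 Cytotoxicity was measured on human MCF-7, HCT116 and THP-1 cells by MTT assay, with paclitaxel as reference. GI50 is the concentration inhibiting 50% of cell growth. The selectivity index is GI50 for the given cell line divided by MIC90 for the given mycobacterial strain and stage.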

[5] = Selectivity index, ratio of GI50 for human MCF7 cells to MIC90 for Mycobacterium bovis BCG ATCC 35743 active stage; assay type: toxicity, cell-based; details: read-out: Selectivity Index; in short: as §2
[6] = Selectivity index, ratio of GI50 for human THP1 cells to MIC90 for Mycobacterium tuberculosis H37Ra ATCC 25177 active stage; assay type: toxicity, cell-based, THP-1; details: read-out: Selectivity Index; in short: as §2
[7] = Antitubercular activity against Mycobacterium tuberculosis H37Ra ATCC 25177 dormant stage measured on day 12 by XTT reduction menadione based two-fold dilution assay; assay type: functional; details: ATCC 25177, 288 h
In short: (§3)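 M. tuberculosis H37Ra ATCC 25177 was exposed to 0.7–100 μg/mL in two-fold steps (0.7, 1.5, 3.1 … 100). Active stage was read after 8 days and dormant stage after 12 days of incubation. Inhibition was read by XTT reduction menadione assay (XRMA), absorbance 470 nm. MIC90 is the concentration giving ≥90% inhibition (µg/mL).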

[8] = Selectivity index, ratio of GI50 for human HCT116 cells to MIC90 for Mycobacterium tuberculosis H37Ra ATCC 25177 active stage; assay type: toxicity, cell-based, HCT-116; details: read-out: Selectivity Index; in short: as §2
[9] = test system: Escherichia coli; assay: Growth inhibition of Escherichia coli at 3 ug/ml; assay type: functional; details: read-out: GI; in short: as §1
[10] = test system: Bacillus subtilis; assay: Growth inhibition of Bacillus subtilis at 3 ug/ml; assay type: functional; details: read-out: GI; in short: as §1
[11] = Cytotoxicity against human MCF7 cells by MTT assay; assay type: toxicity, cell-based; details: for GI50: MCF7 cells; for GI90: mcf7
[12] = Selectivity index, ratio of GI50 for human THP1 cells to MIC90 for Mycobacterium bovis BCG ATCC 35743 dormant stage; assay type: toxicity, cell-based, THP-1; details: read-out: Selectivity Index
In short: (§4)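 Cytotoxicity was measured on human MCF-7, HCT116 and THP-1 cells by MTT assay, with paclitaxel as reference. The selectivity index is GI50 for the given cell line divided by MIC90 for the given mycobacterial strain and stage.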

[13] = Antitubercular activity against Mycobacterium tuberculosis H37Ra ATCC 25177 active stage measured on day 8 by XTT reduction menadione based two-fold dilution assay; assay type: functional; details: ATCC 25177, 192 h; in short: as §3
[14] = Selectivity index, ratio of GI50 for human HCT116 cells to MIC90 for Mycobacterium tuberculosis H37Ra ATCC 25177 dormant stage; assay type: toxicity, cell-based, HCT-116; details: read-out: Selectivity Index; in short: as §4
[15] = test system: Staphylococcus aureus; assay: Growth inhibition of Staphylococcus aureus at 10 ug/ml; assay type: functional; details: read-out: GI
[16] = test system: Staphylococcus aureus; assay: Growth inhibition of Staphylococcus aureus at 30 ug/ml; assay type: functional; details: read-out: GI
[17] = Selectivity index, ratio of GI50 for human THP1 cells to MIC90 for Mycobacterium bovis BCG ATCC 35743 active stage; assay type: toxicity, cell-based, THP-1; details: read-out: Selectivity Index; in short: as §2
[18] = Selectivity index, ratio of GI50 for human MCF7 cells to MIC90 for Mycobacterium tuberculosis H37Ra ATCC 25177 dormant stage; assay type: toxicity, cell-based; details: read-out: Selectivity Index; in short: as §4
[19] = test system: Pseudomonas aeruginosa; assay: Growth inhibition of Pseudomonas aeruginosa at 10 ug/ml; assay type: functional; details: read-out: GI
[20] = test system: Pseudomonas aeruginosa; assay: Growth inhibition of Pseudomonas aeruginosa at 30 ug/ml; assay type: functional; details: read-out: GI
[21] = Selectivity index, ratio of GI50 for human MCF7 cells to MIC90 for Mycobacterium bovis BCG ATCC 35743 dormant stage; assay type: toxicity, cell-based; details: read-out: Selectivity Index; in short: as §4
[22] = test system: Escherichia coli; assay: Growth inhibition of Escherichia coli at 30 ug/ml; assay type: functional; details: read-out: GI
[23] = test system: Bacillus subtilis; assay: Growth inhibition of Bacillus subtilis at 30 ug/ml; assay type: functional; details: read-out: GI
[24] = test system: Bacillus subtilis; assay: Growth inhibition of Bacillus subtilis at 10 ug/ml; assay type: functional; details: read-out: GI
[25] = Selectivity index, ratio of GI50 for human MCF7 cells to MIC90 for Mycobacterium tuberculosis H37Ra ATCC 25177 active stage; assay type: toxicity, cell-based; details: read-out: Selectivity Index; in short: as §2
[26] = Antitubercular activity against Mycobacterium tuberculosis H37Ra ATCC 25177 dormant stage infected in human THP1 cells measured on day 12 by nitrate reductase assay; assay type: functional, THP-1; details: ATCC 25177, 288 h
[27] = Antitubercular activity against Mycobacterium bovis BCG ATCC 35743 active stage measured on day 8 by nitrate reductase based two-fold dilution assay; assay type: functional, Mycobacterium bovis BCG str. ATCC 35743; details: Mycobacterium tuberculosis variant bovis BCG, ATCC 35743, 192 h
[28] = Cytotoxicity against human HCT116 cells by MTT assay; assay type: toxicity, cell-based, HCT-116; details: for GI50: HCT116 cells; for GI90: hct-116
[29] = Selectivity index, ratio of GI50 for human THP1 cells to MIC90 for Mycobacterium tuberculosis H37Ra ATCC 25177 dormant stage; assay type: toxicity, cell-based, THP-1; details: read-out: Selectivity Index; in short: as §4
[30] = Cytotoxicity against human THP1 cells by MTT assay; assay type: toxicity, cell-based, THP-1; details: for GI50: THP1 cells; for GI90: thp-1
[31] = test system: Staphylococcus aureus; assay: Growth inhibition of Staphylococcus aureus at 3 ug/ml; assay type: functional; details: read-out: GI; in short: as §1
[32] = Selectivity index, ratio of GI50 for human HCT116 cells to MIC90 for Mycobacterium bovis BCG ATCC 35743 dormant stage; assay type: toxicity, cell-based, HCT-116; details: read-out: Selectivity Index; in short: as §4
[33] = Antitubercular activity against Mycobacterium bovis BCG ATCC 35743 dormant stage measured on day 12 by nitrate reductase based two-fold dilution assay; assay type: functional, Mycobacterium bovis BCG str. ATCC 35743; details: Mycobacterium tuberculosis variant bovis BCG, ATCC 35743, 288 h

SMILES | inhibition of growth at 10 µg/mL [1] [%] | inhibition of growth at 3 µg/mL [2] [%] | MIC90 [3] [µg/mL] | selectivity ratio [4] | selectivity ratio [5] | selectivity ratio [6] | IC50 [7] [µg/mL] | MIC90 [7] [µg/mL] | selectivity ratio [8] | inhibition of growth at 3 µg/mL [9] [%] | inhibition of growth at 3 µg/mL [10] [%] | GI50 [11] [µg/mL] | GI90 [11] [µg/mL] | selectivity ratio [12] | IC50 [13] [µg/mL] | MIC90 [13] [µg/mL] | selectivity ratio [14] | inhibition of growth at 10 µg/mL [15] [%] | inhibition of growth at 30 µg/mL [16] [%] | selectivity ratio [17] | also measured
C/C(=N\Nc1nc(-c2ccc(Br)cc2)cs1)c1sc(C)nc1C | 70.7 | 30.5 | 47.9 (≈ 118 µM) | 9 | 9 | 2 | 0.66 (≈ 1.62 µM) | 43.7 (≈ 107 µM) | 2 | 35.8 | 25.9 | > 100 | > 100 | 9 | 0.15 (≈ 0.368 µM) | 44.1 (≈ 108 µM) | 2 | 68.8 | 81 | 9 | selectivity ratio [18]: 2; inhibition of growth at 10 µg/mL [19]: 69.5%; inhibition of growth at 30 µg/mL [20]: 82.1%; selectivity ratio [21]: 9; inhibition of growth at 30 µg/mL [22]: 82%; inhibition of growth at 30 µg/mL [23]: 79.5%; inhibition of growth at 10 µg/mL [24]: 66.4%; selectivity ratio [25]: 2; MIC90 [26]: 48.8 µg/mL (≈ 120 µM); IC50 [27]: 1.6 µg/mL (≈ 3.93 µM); MIC90 [27]: 11.4 µg/mL (≈ 28 µM); GI50 [28]: > 100 µg/mL; GI90 [28]: > 100 µg/mL; selectivity ratio [29]: 2; GI50 [30]: > 100 µg/mL; GI90 [30]: > 100 µg/mL; inhibition of growth at 3 µg/mL [31]: 31.2%; selectivity ratio [32]: 9; IC50 [33]: 2.51 µg/mL (≈ 6.16 µM); MIC90 [33]: 10.6 µg/mL (≈ 26 µM)
C/C(=N\NC(N)=S)c1sc(C)nc1C | 76.8 | 64.7 | > 100 | 1 | 1 | 1 | 0.19 (≈ 0.832 µM) | 30.5 (≈ 134 µM) | 1 | 66.4 | 61.5 | > 100 | > 100 | 1 | 0.21 (≈ 0.92 µM) | > 100 | 3 | 75.4 | 84.2 | 1 | selectivity ratio [18]: 3; inhibition of growth at 10 µg/mL [19]: 76.3%; inhibition of growth at 30 µg/mL [20]: 85.4%; selectivity ratio [21]: 1; inhibition of growth at 30 µg/mL [22]: 85%; inhibition of growth at 30 µg/mL [23]: 82.9%; inhibition of growth at 10 µg/mL [24]: 73.5%; selectivity ratio [25]: 1; MIC90 [26]: > 100 µg/mL; IC50 [27]: 4.42 µg/mL (≈ 19.4 µM); MIC90 [27]: > 100 µg/mL; GI50 [28]: > 100 µg/mL; GI90 [28]: > 100 µg/mL; selectivity ratio [29]: 3; GI50 [30]: > 100 µg/mL; GI90 [30]: > 100 µg/mL; inhibition of growth at 3 µg/mL [31]: 64.2%; selectivity ratio [32]: 1; IC50 [33]: 5.09 µg/mL (≈ 22.3 µM); MIC90 [33]: > 100 µg/mL
